Usually IC50 stands for the concentration that inhibits the measured activity by half. Read a high IC50 as weaker potency.

The source of these data is ChEMBL document CHEMBL1137523, “Efficient one-pot synthesis of biologically active polysubstituted aromatic amines” (Bioorg Med Chem, 2007).

Values after ≈ are worked out from the molar mass of the structure shown. Active and inactive are the calls of the source. The calls are words filed in the database; no cut-off is given here. A value given as a limit tells only on which side of the number the result lay.

Experiment [1] relates to L929. Description: Growth inhibition of mouse L929 cells after 5 days by MTT assay. Format: functional, cell-based. The settings on record: L929, 120 h. The method, boiled down:
(§1)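 L-929 cells (DSMZ) were grown in DME with 10% newborn calf serum at 37 °C, 10% CO2, in humid air. In microtiter plates, a suspension of 50,000 cells/mL was added to a serial dilution of inhibitor (2:1 cell suspension to dilution). Metabolic activity per well was read by MTT after 5 days.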
For orientation: Tetrazolium dyes change colour on reduction, which living cells bring about.

Experiment [2] concerns L929. Description: Growth inhibition of mouse L929 cells below 40 ug/mL after 5 days by MTT assay. Format: functional, cell-based. The method, boiled down: as §1
In the next experiment the test system is Potorous tridactylus. Description: Effect on cell morphology in PtK2 potoroo cells assessed as changes in morphology at 50 ug/mL after 18 hrs.

In turn, `COc1ccc(NCC(C)C)cc1` came in with an IC50 with L929 [1] of more than 40 µg/mL. Besides, the outcome with L929 [2] was inactive.
With `COc1ccc(N(Cc2ccccc2)CC(C)C)cc1`, the IC50 in the experiment with L929 [1] was determined as 10 µg/mL (≈ 37.1 µM).
`O=[N+]([O-])c1cc(O)ccc1NCc1ccccc1`: the midpoint of inhibition in the experiment with L929 [1], the IC50, lay at 9 µg/mL (≈ 36.8 µM). Also, the outcome with Potorous tridactylus was Active.
In turn, `COc1ccc(CNc2ccc(O)c([N+](=O)[O-])c2)cc1` yielded a half-maximal inhibitory concentration (IC50) in the experiment on L929 [1] of 20 µg/mL (≈ 72.9 µM).
Turning to `COc1ccc(NCc2ccc([N+](=O)[O-])cc2)cc1`, in the experiment on L929 [1], the IC50 was more than 40 µg/mL.
For `COc1ccc(N(Cc2ccccc2)Cc2ccc([N+](=O)[O-])cc2)cc1`, the IC50 in the experiment on L929 [1] is more than 40 µg/mL.
As for `COc1ccc(N(Cc2ccccc2)Cc2ccccc2OC)cc1`, the IC50 in the experiment on L929 [1] is more than 40 µg/mL. The outcome in the experiment on L929 [2] was inactive.
The compound `COc1ccc(N(Cc2ccccc2OC)CC(C)C)cc1` returned an IC50 in the experiment on L929 [1] of 15 µg/mL (≈ 50.1 µM).
Regarding `COc1ccc(NCc2ccccc2OC)cc1`, the IC50 in the experiment on L929 [1] amounted to 25 µg/mL (≈ 103 µM).
As for `CCCCCCCCCNc1ccc(OC)cc1`, the 50% inhibitory concentration (IC50) with L929 [1] was found to be 12 µg/mL (≈ 48.1 µM).
Still for that read-out and setting: for `COc1ccc(N(Cc2ccccc2)Cc2ccccc2)cc1` the value was 12 µg/mL (≈ 39.6 µM); for `COc1ccc(N(CC(C)C)CC(C)C)cc1`, 25 µg/mL (≈ 106 µM); for `COc1ccc(NC(C)c2ccsc2)cc1` (stereo unspecified), 30 µg/mL (≈ 129 µM).
Still for that read-out and setting: next, `Cc1ccc(N(Cc2ccccc2)Cc2ccccc2)cc1`: 11 µg/mL (≈ 38.3 µM).
In the experiment with L929 [1], `COc1ccc(N(Cc2ccc([N+](=O)[O-])cc2)CC(C)C)cc1` displayed a half-inhibitory concentration (IC50) of more than 40 µg/mL. The outcome in the experiment on L929 [2] was inactive.
With `Cc1ccc(NCc2ccccc2)cc1` [N-BENZYL-4-METHYLANILINE], the half-maximal inhibitory concentration (IC50) in the experiment on L929 [1] is more than 40 µg/mL. Further, the outcome in the experiment with L929 [2] was inactive.
With `c1ccc(CNc2ccccn2)cc1`, half-maximal inhibition with L929 [1] (IC50) was put at 35 µg/mL (≈ 190 µM).
`COc1ccc(N(Cc2ccc([N+](=O)[O-])cc2)Cc2ccccc2OC)cc1`: in the experiment on L929 [1], the IC50 is more than 40 µg/mL.
The same measure, in the same setting: next, `COc1ccc(NC(C)c2ccccc2)cc1` (stereo unspecified): 30 µg/mL (≈ 132 µM).
The compound `Cc1ccc(N(Cc2ccccc2)CC(C)C)cc1` came in with a half-maximal inhibitory concentration (IC50) with L929 [1] of 5 µg/mL (≈ 19.7 µM). In addition, the outcome with Potorous tridactylus was Active.
In the experiment on L929 [1], `Cc1ccc(N(CC(C)C)CC(C)C)cc1` showed an IC50 of 13 µg/mL (≈ 59.3 µM).
Consider `COc1ccc(NC(C)c2ccco2)cc1` (stereo unspecified), for which the half-inhibitory concentration (IC50) in the experiment on L929 [1] is 40 µg/mL (≈ 184 µM).
As to `CC(=O)c1ccc(NCc2ccccc2)cc1`, in the experiment with L929 [1], the IC50 was 22 µg/mL (≈ 97.7 µM).
On the same count and under the same terms, next, `CCCCCCCCCN(CC(C)C)c1ccc(OC)cc1`: 20 µg/mL (≈ 65.5 µM).
`O=C(O)Cc1ccc(NCc2ccccc2)cc1`: in the experiment on L929 [1], the concentration for half-maximal inhibition (IC50) is more than 40 µg/mL.
